In ChEMBL document CHEMBL6092172, “Exploration and characterization of the antimalarial activity of cyclopropyl carboxamides that target the mitochondrial protein, cytochrome b” (Eur J Med Chem, 2024) one finds Activity, EC50 and CC50 data, which are given here for 11 molecules.

Assay [1] relates to Plasmodium falciparum. As to the kind of experiment: Effect on oxygen consumption rate in Plasmodium falciparum infected with human RBC at 5 uM by Seahorse XFe24 analyzer. Format: functional, organism-based. A digest of the protocol:
(§1)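 Malate-dependent OCR of P. falciparum measured first as 5 basal timepoints. Compound (5 μM) then injected and OCR followed for 8 timepoints. TMPD (cytochrome c donor) then added for 5 timepoints, followed by NaN3 (complex IV inhibitor) for 5 timepoints. Means and SDs of 3 technical replicates.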

The test system of assay [2] is Plasmodium falciparum. As to the kind of experiment: Effect on oxygen consumption rate in Plasmodium falciparum infected with human RBC at 5 uM in presence of TMPD by Seahorse XFe24 analyzer. Format: functional, organism-based. A digest of the protocol: as §1
For assay [3], the system named is Plasmodium falciparum. As to the kind of experiment: Antimalarial activity against asexual Plasmodium falciparum Dd2 harbouring ScDHODH incubated for 72 hrs by SYBR green staining based flow cytometry analysis. The assay is classed as functional, organism-based. The note with it: Dd2, 72 h. A digest of the protocol: (§2)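 Asexual parasites were exposed to compound for 72 h and growth was read as SYBR green signal by flow cytometry (FACS).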
In general terms: In flow cytometry, cells or beads pass a laser one at a time.

Assay [4] deals with Plasmodium falciparum. As to the kind of experiment: Antimalarial activity against asexual blood stage Plasmodium falciparum Dd2 harbouring Cyt b with I22L mutant incubated for 72 hrs by flow cytometry analysis. Format: functional, organism-based. To be noted: Dd2, 72 h. The essentials: as §2
In assay [5] the test system is Plasmodium falciparum. As to the kind of experiment: Antimalarial activity against asexual Plasmodium falciparum SB1-A6 incubated for 72 hrs by SYBR green staining based flow cytometry analysis. The note with it: SB1-A6, 72 h. Format: functional, organism-based. A digest of the protocol:
as §2

For assay [6], the system named is Plasmodium falciparum. Put plainly: Antimalarial activity against asexual Plasmodium falciparum 3D7 incubated for 72 hrs by LDH assay. Format: functional, organism-based. To be noted: 3D7, 72 h. The essentials:
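P. falciparum 3D7 asexual parasites exposed 72 h at 37 °C (5 % CO2, 5 % O2) to a 10-point 1-in-3 dilution series […], 0.1 % DMSO; 0.1 % DMSO and 100 nM chloroquine as controls. Plates frozen at −80 °C and thawed, then LDH read (lactate/APAD/NBT/diaphorase, Tris pH 7.5) at 650 nm after 30 min.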

For assay [7], the system named is Plasmodium falciparum. As to the kind of experiment: Antimalarial activity against asexual synchronized ring stage Plasmodium falciparum 3D7 infected with human RBC assessed as parasite arrest measured after 24 hrs by giemsa staining based microscopy analysis. Format: functional, organism-based. A digest of the protocol:
(§3)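 Giemsa-stained blood smears scored by microscopy for stage progression.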

Assay [8] concerns Plasmodium falciparum. As to the kind of experiment: Antimalarial activity in asexual blood-stage Plasmodium falciparum Dd2-B2 infected in human O+ RBC assessed as minimum inoculum of resistance at 3 times IC90 measured for 60 days by SYBR green/Mito tracker deep red based flow cytometry analysis. Format: functional, organism-based. The note with it: time 60.0 day. The essentials:
(§4)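 Cultures were grown in human O+ RBCs at 3 % hematocrit in AlbuMAX-supplemented RPMI-1640 at 37 °C under 5 % O2/5 % CO2/90 % N2. […] Wells were checked three times weekly by flow cytometry and smear; a well was positive at 0.3 % parasitemia with parasites seen on smear.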

For assay [9], the system named is Plasmodium falciparum. Put plainly: Antimalarial activity against asexual blood stage Plasmodium falciparum Dd2-B2 assessed as parasite recrudescence by measuring minimum inoculum of resistance measured for 60 days by flow cytometry. The assay is classed as functional. To be noted: time 60 day. A digest of the protocol:
as §4

Assay [10] concerns Plasmodium falciparum. As to the kind of experiment: Antimalarial activity against asexual synchronized ring stage Plasmodium falciparum 3D7 infected with human RBC assessed as parasite arrest at 10 times EC50 treated every 24 hrs for 120 hrs followed by compound washout and subsequent addition of RBCs measured after 28 days by parasite reduction ratio assay. The assay is classed as functional, organism-based. The essentials:
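Parasite reduction ratio assay on 3D7. […] Compound then washed out and uninfected RBCs and medium added. Regrowth measured by LDH assay after 28 days; means and SDs of 3 replicate experiments.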

The test system of assay [11] is Plasmodium falciparum. Put plainly: Effect on oxygen consumption rate in Plasmodium falciparum infected with human RBC at 5 uM in presence of NaN3 by Seahorse XFe24 analyzer. Format: functional, organism-based. The essentials:
as §1

The subject of assay [12] is Plasmodium falciparum. As to the kind of experiment: Antimalarial activity against asexual N-cyclopropyl-4-((cyclopropyl(2,4-dichlorobenzyl)amino)methyl)benzamide-resistant Plasmodium falciparum harbouring DHODH genome with 2 fold CNV measured after 72 hrs by LDH assay. Format: functional, organism-based. The essentials: (§5)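 They were tested in a 72 h LDH assay: 10-point 3-fold dilutions […] in 0.1 % DMSO, with 100 nM chloroquine as the kill control. Incubation was 37 °C under 5 % CO2/5 % O2, then freeze–thaw, APAD/NBT/diaphorase mix, A650 after 30 min, and a four-parameter fit.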

The subject of assay [13] is Plasmodium falciparum. As to the kind of experiment: Antimalarial activity against asexual synchronized ring stage Plasmodium falciparum 3D7 infected with human RBC assessed as parasite growth inhibition measured after 48 hrs by giemsa staining based microscopy analysis. Format: functional, organism-based. The note with it: 3D7, Erythrocyte. A digest of the protocol: as §3

For assay [14], the system named is Plasmodium falciparum. As to the kind of experiment: Antimalarial activity against asexual blood stage Plasmodium falciparum Dd2 incubated for 72 hrs by flow cytometry analysis. Format: functional, organism-based. To be noted: Dd2, 72 h. A digest of the protocol: as §2
Assay [15] relates to Plasmodium falciparum. Put plainly: Antimalarial activity against asexual synchronized ring stage Plasmodium falciparum 3D7 infected with human RBC assessed as parasite arrest measured after 12 to 48 hrs by SYBR green staining based flow cytometry analysis. Format: functional, organism-based. To be noted: time 12-48 hrs. The essentials: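 Parasitemia measured by flow cytometry of SYBR Green-stained infected RBCs; mean of three technical replicates.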

Assay [16] deals with Plasmodium falciparum. Put plainly: Antiplasmodial activity against Plasmodium falciparum NF54 stage V gametocytes assessed as reduction in xanthurenic acid induced female gametocyte development measured after 48 hrs by fluorescence microscopic analysis. The note with it: NF54, 48 h.
Assay [17] relates to Plasmodium falciparum. Put plainly: Antimalarial activity against asexual compound resistant Plasmodium falciparum harbouring cyt b […] mutant at Qo site measured after 72 hrs by LDH assay. The assay is classed as functional, organism-based. The essentials:
as §5

Assay [18] has as its system Plasmodium falciparum. As to the kind of experiment: Antimalarial activity against asexual Plasmodium falciparum 3D7 harbouring cytb with V259L mutant at Qo site incubated for 72 hrs by SYBR green staining based flow cytometry analysis. To be noted: 3D7, 72 h.
Assay [19] deals with Plasmodium falciparum. Put plainly: Antimalarial activity against asexual 4-(((N-cyclopropyl-2,4,6-trimethylphenyl)sulfonamido)methyl)-N-methylbenzamide-resistant Plasmodium falciparum harbouring cyt b […] mutant at Qo site measured after 72 hrs by LDH assay. The assay is classed as functional, organism-based. The essentials: as §5
The test system of assay [20] is HepG2. As to the kind of experiment: Cytotoxicity against human HepG2 cells assessed as reduction in cell viability measured after 48 hrs by cell-titer glo assay. The assay is classed as functional. The essentials:
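HepG2 cells grown in DMEM with 10 % FCS; 1000 cells per well seeded onto a 1:2 dilution series from 50 μM (0.5 % DMSO). Incubated 48 h at 37 °C, 5 % CO2. Viability read by CellTiter-Glo and normalised to DMSO and 10 μM bortezomib controls. Value from four-parameter fit; average of ≥2 independent experiments.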

Assay [21] deals with Plasmodium falciparum. As to the kind of experiment: Antiplasmodial activity against Plasmodium falciparum NF54 stage V gametocytes assessed as reduction in xanthurenic acid induced male gametocyte development measured after 48 hrs by fluorescence microscopic analysis. To be noted: NF54, 48 h.
For assay [22], the system named is Plasmodium falciparum. As to the kind of experiment: Antimalarial activity against asexual compound resistant Plasmodium falciparum harbouring cyt b F264L mutant at Qo site measured after 72 hrs by LDH assay. The assay is classed as functional, organism-based. The essentials: as §5
The test system of assay [23] is Plasmodium berghei. Put plainly: Antiplasmodial activity against exo-erythrocytic stage Plasmodium berghei sporozoites expressing GFP-Luc fused genes infected in human HepG2-A16-CD81 cells expressing EGFP assessed as reduction in parasite growth measured after 48 hrs by bioluminescence analysis. The note with it: HepG2-A16-CD81, 48 h. Format: functional, organism-based. The essentials:
(§6)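 HepG2 cells pre-treated with a 10-point dilution series of compound, then infected with luciferase-expressing P. berghei sporozoites. After 48 h, exoerythrocytic form viability read by bioluminescence.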

In assay [24] the test system is Plasmodium berghei. As to the kind of experiment: Antiplasmodial activity against liver stage Plasmodium berghei sporozoites infected in human HepG2 assessed as reduction in parasite growth measured after 48 hrs by bioluminescence analysis. Format: functional, organism-based. The note with it: HepG2, 48 h. The essentials: as §6
Assay [25] concerns Plasmodium falciparum. Put plainly: Antimalarial activity against asexual N-cyclopropyl-4-((cyclopropyl(2,4-dichlorobenzyl)amino)methyl)benzamide-resistant Plasmodium falciparum harbouring DHODH genome with 5 fold CNV measured after 72 hrs by LDH assay. Format: functional, organism-based. A digest of the protocol: as §5

Structures are written as SMILES. Active and inactive are the calls of the source. The calls are words filed in the database; no cut-off is given here. A value given as a limit tells only on which side of the number the result lay.

For orientation: EC50 means the concentration that produces a half-maximal response. As for `Cc1cc(Nc2ccc(S(F)(F)(F)(F)F)cc2)n2nc(C(C)(F)F)nc2n1` [DSM-265], the result in assay [1] and in [2] was inactive. Besides, the EC50 was above 10000 nM in assay [3], 8 nM in assay [4] and above 10000 nM in assay [5].
Take `CN(C(=O)c1ccc(CN(Cc2ccccc2)C2CC2)cc1)C1CC1`: the EC50 in assay [6] was above 10000 nM.
`O=C(Nc1ccccc1)c1ccc(CN(Cc2ccc(Cl)cc2Cl)C2CC2)cc1` came in with an EC50 in [6] of 1200 nM.
For `O=C(NC1CC1)c1ccc(CN(Cc2ccc(Cl)cc2Cl)C2CC2)cc1`, the outcome in assay [7], in [8], in assay [1], in assay [11] and in assay [15] was Active. The values for the Activity in [9] and in assay [10] were 1.9 10^7No_unit and “Active; Compound Showed Moderate To Slow Rate Of Kill Than Pyrimethamine And Slightly Quicker Than Atq”, respectively. The result in assay [2] was inactive. The EC50 in [12] was 620 nM; in assay [13], 2500 nM; in [14] it was 118 nM; in assay [16] it was above 25000 nM.
As to `CC(C)CN(Cc1ccc(C(=O)NC2CC2)cc1)C1CC1`, in [6], a half-maximal effect (EC50) was put at 400 nM.
The term CC50 denotes the concentration at which the toxic effect on the cells reaches its halfway point. For the molecule `CNC(=O)c1ccc(CN(C2CC2)S(=O)(=O)c2c(C)cc(C)cc2C)cc1`, the result in assay [7], in assay [8], in assay [1], in assay [11] and in assay [15] was Active. Besides, the EC50 is 110 nM in [6]; 1730 nM in assay [17]; 420 nM in assay [18]; 283 nM in [19]; 1100 nM in [21]; above 10000 nM in assay [3]. Also, the EC50 was 2100 nM in assay [22]; 70 nM in [23]; 1300 nM in assay [13]; 70 nM in [14]; above 50000 nM in assay [24]; 65 nM in assay [4]. Moreover, the EC50 in assay [16] was above 25000 nM; in [25], 500 nM; in assay [5], above 10000 nM. The results for the Activity in assay [9] and in assay [10] were >2 10^7No_unit and “Active; Compound Showed Moderate To Slow Rate Of Kill Than Pyrimethamine And Slightly Quicker Than Atq”, respectively. Besides, in assay [2], the result was inactive. Besides, in assay [20], the CC50 was above 40000 nM.
On to `O=C(NC1CC1)c1ccc(CN(Cc2ccccc2)Cc2ccccc2)cc1`, for which the EC50 in [6] turned out to be 590 nM.
`O=C(NC1CCCC1)c1ccc(CN(Cc2ccc(Cl)cc2Cl)C2CC2)cc1` returned an EC50 in [6] of 1800 nM.
Consider `O=C1C(O)=C([C@H]2CC[C@H](c3ccc(Cl)cc3)CC2)C(=O)c2ccccc21` [ATOVAQUONE], for which the result in [7], in assay [1], in assay [11] and in assay [15] was Active. The EC50 in assay [18] is 13 nM; in [3] it was above 10000 nM; in assay [13], 11700 nM; in [4], 5400 nM; in assay [5] it was above 10000 nM. Further, the result in assay [2] was inactive.
`CCCN(Cc1ccc(C(=O)NC2CC2)cc1)Cc1c(C)cc(C)cc1C`: the EC50 in [16] was above 25000 nM.
`Cc1cccc(CN(Cc2ccc(C(=O)NC3CC3)cc2)C2CC2)c1C` gave an EC50 in assay [6] of 150 nM. Moreover, the CC50 in assay [20] is above 40000 nM.
